# Test results reported in ChEMBL document CHEMBL1138194, “Spatial conformation and topography of the tyrosine aromatic ring in substrate recognition by protein tyrosine kinases” (J Med Chem, 2006).
# Columns and labels:
# [1] = system: CC(C)[C@H](NC(=O)[C@H](CCC(=O)O)NC(=O)[C@H](CCC(=O)O)NC(=O)[C@@]1(NC(=O)[C@H](CCC(=O)O)NC(=O)[C@H](CC(=O)O)NC(=O)[C@H](CC(=O)O)NC(=O)[C@@H](N)CCC(=O)O)Cc2ccc(O)cc2C1)C(=O)O; assay: (§1) Affinity towards tyrosine kinase Syk
# In short: (§2)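 Syk purified from rat spleen (1 unit = 1 pmol phosphate/min to polyGlu4Tyr at 0.1 mg/mL). Kinetic assays at 30 °C in 50 mM Tris/HCl pH 7.5, 5 mM MnCl2, 20 µM [γ33P]ATP, 10 units enzyme, varied peptide substrate. Stopped with 1 N HCl, heated to hydrolyse ATP, Pi removed as phosphomolybdic complex; aqueous phosphopeptide counted by scintillation; Km derived.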
# [2] = system: CC(C)[C@H](NC(=O)[C@H](CCC(=O)O)NC(=O)[C@H](CCC(=O)O)NC(=O)[C@@]1(NC(=O)[C@H](CCC(=O)O)NC(=O)[C@H](CC(=O)O)NC(=O)[C@H](CC(=O)O)NC(=O)[C@@H](N)CCC(=O)O)CCc2cc(O)ccc2C1)C(=O)O; assay: as §1; in short: as §2
# [3] = system: CC(C)[C@H](NC(=O)[C@H](CCC(=O)O)NC(=O)[C@H](CCC(=O)O)NC(=O)[C@H](Cc1ccc(O)cc1)NC(=O)[C@H](CCC(=O)O)NC(=O)[C@H](CC(=O)O)NC(=O)[C@H](CC(=O)O)NC(=O)[C@@H](N)CCC(=O)O)C(=O)O; assay: as §1; in short: as §2
# [4] = system: CC(C)[C@H](NC(=O)[C@H](CCC(=O)O)NC(=O)[C@H](CCC(=O)O)NC(=O)[C@]1(NC(=O)[C@H](CCC(=O)O)NC(=O)[C@H](CC(=O)O)NC(=O)[C@H](CC(=O)O)NC(=O)[C@@H](N)CCC(=O)O)Cc2ccc(O)cc2C1)C(=O)O; assay: as §1; in short: as §2
# [5] = system: CC(C)[C@H](NC(=O)[C@H](CCC(=O)O)NC(=O)[C@H](CCC(=O)O)NC(=O)[C@H](Cc1cccc(O)c1)NC(=O)[C@H](CCC(=O)O)NC(=O)[C@H](CC(=O)O)NC(=O)[C@H](CC(=O)O)NC(=O)[C@@H](N)CCC(=O)O)C(=O)O; assay: as §1; in short: as §2
# [6] = system: CC(C)[C@H](NC(=O)[C@H](CCC(=O)O)NC(=O)[C@H](CCC(=O)O)NC(=O)[C@@H](NC(=O)[C@H](CCC(=O)O)NC(=O)[C@H](CC(=O)O)NC(=O)[C@H](CC(=O)O)NC(=O)[C@@H](N)CCC(=O)O)[C@@H](C)c1ccc(O)cc1)C(=O)O; assay: as §1; in short: as §2
# [7] = system: CC(C)[C@H](NC(=O)[C@H](CCC(=O)O)NC(=O)[C@H](CCC(=O)O)NC(=O)[C@](C)(Cc1ccc(O)cc1)NC(=O)[C@H](CCC(=O)O)NC(=O)[C@H](CC(=O)O)NC(=O)[C@H](CC(=O)O)NC(=O)[C@@H](N)CCC(=O)O)C(=O)O; assay: as §1; in short: as §2
# [8] = system: CC(C)[C@H](NC(=O)[C@H](CCC(=O)O)NC(=O)[C@H](CCC(=O)O)NC(=O)[C@]1(NC(=O)[C@H](CCC(=O)O)NC(=O)[C@H](CC(=O)O)NC(=O)[C@H](CC(=O)O)NC(=O)[C@@H](N)CCC(=O)O)CCc2cc(O)ccc2C1)C(=O)O; assay: as §1; in short: as §2
# [9] = system: CC(C)[C@H](NC(=O)[C@H](CCC(=O)O)NC(=O)[C@H](CCC(=O)O)NC(=O)[C@H](NC(=O)[C@H](CCC(=O)O)NC(=O)[C@H](CC(=O)O)NC(=O)[C@H](CC(=O)O)NC(=O)[C@@H](N)CCC(=O)O)[C@@H](C)c1ccc(O)cc1)C(=O)O; assay: as §1; in short: as §2
# [10] = system: CC(C)[C@H](NC(=O)[C@H](CCC(=O)O)NC(=O)[C@H](CCC(=O)O)NC(=O)[C@@H]1Cc2cc(O)ccc2CN1C(=O)[C@H](CCC(=O)O)NC(=O)[C@H](CC(=O)O)NC(=O)[C@H](CC(=O)O)NC(=O)[C@@H](N)CCC(=O)O)C(=O)O; assay: as §1; in short: as §2
# [11] = system: CC(C)[C@H](NC(=O)[C@H](CCC(=O)O)NC(=O)[C@H](CCC(=O)O)NC(=O)[C@H]1Cc2cc(O)ccc2CN1C(=O)[C@H](CCC(=O)O)NC(=O)[C@H](CC(=O)O)NC(=O)[C@H](CC(=O)O)NC(=O)[C@@H](N)CCC(=O)O)C(=O)O; assay: as §1; in short: as §2
substance,measurement,setting,value
Tyrosine-protein kinase SYK (Homo sapiens) (from UniProt P43405),Km,[1],146 µM
same,Km,[2],3.6 µM
same,Km,[3],3.6 µM
same,Km,[4],17.3 µM
same,Km,[5],5.5 µM
same,Km,[6],6.5 µM
same,Km,[7],87.7 µM
same,Km,[8],98 µM
same,Km,[9],63.2 µM
same,Km,[10],124 µM
same,Km,[11],136 µM
